ChEMBL document CHEMBL2163220 (J Med Chem, 2012)
Active and inactive are the calls of the source. No cut-off for these calls is given here.

Assays:
[1] = biological target: T1, Progesterone receptor (Homo sapiens) (UniProt P06401); assay: Antagonist activity at progesterone receptor in human PC3 cells assessed as reduction in R5020-inducedreceptor transactivation at 1 uM by luciferase reporter gene assay; assay type: functional, cell-based; conditions: PC-3
T1 sequence (whole entry): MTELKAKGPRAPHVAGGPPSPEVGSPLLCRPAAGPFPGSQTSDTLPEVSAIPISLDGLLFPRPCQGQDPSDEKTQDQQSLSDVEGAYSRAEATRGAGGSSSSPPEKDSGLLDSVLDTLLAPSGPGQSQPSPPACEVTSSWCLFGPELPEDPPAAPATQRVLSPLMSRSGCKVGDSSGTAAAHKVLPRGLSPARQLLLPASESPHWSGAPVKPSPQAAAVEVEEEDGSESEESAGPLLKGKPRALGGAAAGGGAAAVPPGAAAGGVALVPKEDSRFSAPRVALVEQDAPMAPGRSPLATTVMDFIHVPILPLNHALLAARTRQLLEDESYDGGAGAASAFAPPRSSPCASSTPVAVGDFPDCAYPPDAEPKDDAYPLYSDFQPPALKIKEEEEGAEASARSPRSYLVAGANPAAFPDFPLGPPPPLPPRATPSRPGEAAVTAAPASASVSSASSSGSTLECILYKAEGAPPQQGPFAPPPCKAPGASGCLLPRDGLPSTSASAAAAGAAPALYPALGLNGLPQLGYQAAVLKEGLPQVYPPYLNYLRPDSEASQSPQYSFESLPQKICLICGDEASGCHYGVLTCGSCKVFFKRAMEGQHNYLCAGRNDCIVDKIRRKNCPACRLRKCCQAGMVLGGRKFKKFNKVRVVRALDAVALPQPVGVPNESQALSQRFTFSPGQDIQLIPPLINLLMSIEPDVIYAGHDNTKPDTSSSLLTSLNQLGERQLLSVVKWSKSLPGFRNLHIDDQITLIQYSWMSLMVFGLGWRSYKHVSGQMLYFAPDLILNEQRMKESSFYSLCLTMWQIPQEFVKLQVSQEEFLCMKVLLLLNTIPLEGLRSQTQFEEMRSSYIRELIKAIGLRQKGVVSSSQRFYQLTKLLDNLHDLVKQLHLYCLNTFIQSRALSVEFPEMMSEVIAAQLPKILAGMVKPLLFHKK
Procedure, shortened: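 PC-3 cells lack detectable PR, so they were cotransfected with a PR expression plasmid and the MMTV-luc reporter. Compound tested at 1 μM, alone or against transactivation induced by 10 nM R5020. Read-out was luciferase reporter activity.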

PC-3 [2] = assay: Antagonist activity at androgen receptor ARv7 mutant lacking ligand binding domain expressed in human PC3 cells assessed as reduction in DHT-induced receptor transactivation at 1 uM by luciferase reporter gene assay; assay type: cell-based
Procedure, shortened: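 AR-v7 (lacks LBD), MMTV-Luc and pRL-TK (Renilla) plasmids transiently transfected into PC-3 cells; cells treated with DMSO vehicle, 0.1 nM DHT, or test compound at 1 μM; transactivation read as luciferase activity (relative luciferase units).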

PC-3 [3] = assay: Cytotoxicity against human PC3 cells incubated for 72 hrs by MTT assay; assay type: functional, cell-based; conditions: PC-3, 72 h
Procedure, shortened: (§1)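 MTT assay run across a panel of prostate cancer cell lines.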

LNCaP [4] = assay: Cytotoxicity against human LNCAP cells incubated for 72 hrs by MTT assay; assay type: functional, cell-based; procedure, shortened: as §1
LNCaP [5] = assay: Reduction in androgen receptor protein expression in human LNCAP cells incubated for 24 hrs by Western blotting; assay type: functional, cell-based
Procedure, shortened: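 LNCaP cells in complete medium were exposed to DMSO or compound at 1, 2.5 and 5 μM for 24 h. Western blot measured AR, maspin, caspase-3 activation and PARP cleavage, with β-actin as loading control.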

PC-3 [6] = assay: Antagonist activity at androgen receptor T887A mutant expressed in human PC3 cells assessed as reduction in DHT-induced receptor transactivation at 0.1 to 1 uM by luciferase reporter gene assay; assay type: functional, cell-based
Procedure, shortened: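 Full-length wild-type or mutant AR plasmid transiently transfected into PC-3 cells with MMTV-luc and Renilla luciferase reporters. Cells treated with DMSO vehicle or compound at 0.1 and 1 μM, alone or with 0.1 nM DHT. Luciferase read as relative luciferase units. Run in triplicate.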

[7] = biological target: T2, Androgen receptor (Homo sapiens) (UniProt P10275); assay: Antagonist activity at androgen receptor in human LNCaP cells assessed as increase in Maspin promoter activity by luciferase reporter gene assay; assay type: functional, cell-based
T2 sequence (whole entry): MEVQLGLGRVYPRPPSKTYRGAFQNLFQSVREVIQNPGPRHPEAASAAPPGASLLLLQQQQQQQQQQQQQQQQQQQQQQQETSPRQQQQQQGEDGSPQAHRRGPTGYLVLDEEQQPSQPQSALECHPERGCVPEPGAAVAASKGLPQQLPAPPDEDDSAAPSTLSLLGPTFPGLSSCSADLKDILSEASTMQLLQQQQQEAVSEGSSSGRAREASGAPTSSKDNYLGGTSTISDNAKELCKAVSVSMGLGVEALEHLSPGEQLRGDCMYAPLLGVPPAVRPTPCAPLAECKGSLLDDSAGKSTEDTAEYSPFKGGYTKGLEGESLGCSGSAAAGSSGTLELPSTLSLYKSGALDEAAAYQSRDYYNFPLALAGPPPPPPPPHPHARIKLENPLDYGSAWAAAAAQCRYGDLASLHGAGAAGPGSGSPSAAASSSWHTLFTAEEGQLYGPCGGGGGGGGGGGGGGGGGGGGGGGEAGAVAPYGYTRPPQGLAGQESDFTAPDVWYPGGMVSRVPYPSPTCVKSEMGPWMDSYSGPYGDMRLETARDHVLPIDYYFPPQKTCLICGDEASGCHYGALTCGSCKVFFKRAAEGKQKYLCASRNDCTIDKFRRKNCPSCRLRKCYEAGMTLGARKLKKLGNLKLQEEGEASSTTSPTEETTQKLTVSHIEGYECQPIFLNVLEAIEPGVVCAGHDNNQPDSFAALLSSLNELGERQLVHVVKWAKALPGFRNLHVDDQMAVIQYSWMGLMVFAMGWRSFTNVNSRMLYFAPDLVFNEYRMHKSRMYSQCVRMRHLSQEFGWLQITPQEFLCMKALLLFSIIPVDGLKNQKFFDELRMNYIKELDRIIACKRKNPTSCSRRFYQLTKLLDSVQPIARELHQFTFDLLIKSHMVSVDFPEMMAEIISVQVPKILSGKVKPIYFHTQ
Procedure, shortened: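 LNCaP cells carrying a maspin promoter-luciferase reporter were treated with compound and read by luciferase activity, in triplicate.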

[8] = biological target: T2, Androgen receptor (Homo sapiens); assay: Antagonist activity at androgen receptor in human LNCaP cells assessed as increase in Maspin protein expression at 1 or 2.5 uM incubated for 24 hrs in presence of DHT by Western blot
[9] = biological target: T2, Androgen receptor (Homo sapiens); assay: Antagonist activity at androgen receptor in human LNCaP cells assessed as increase in Maspin protein expression at 1 to 5 uM incubated for 24 hrs by Western blotting
[10] = biological target: T2, Androgen receptor (Homo sapiens); assay: Antagonist activity at androgen receptor in human LNCaP cells assessed as reduction in DHT-induced PSA expression incubated for 24 hrs by RT-PCR

With Cc1coc2c1C(=O)C(=O)c1c-2ccc2c1CCCC2(C)C [TANSHINONE IIA] the Activity [1] was “inactive”, the Activity (PC-3 [2]) was “inactive” and the IC50 (PC-3 [3]) was 3.3 µM. The IC50 (LNCaP [4]) was 500 nM, the Activity (LNCaP [5]) was “Dose-dependent effect” and the Activity (PC-3 [6]) was “Active”. For the same molecule, the Activity [7] was “Dose-dependent effect”, the Activity [8] was “Active” and the Activity [9] was “Active”. The Activity [10] was “Dose-dependent effect”.
